Measured values: ChEMBL document CHEMBL3091274, “SAR-based optimization of 2-(1H-pyrazol-1-yl)-thiazole derivatives as highly potent EP1 receptor antagonists” (Bioorg Med Chem Lett, 2013)
≈ marks a conversion by molar mass, not a printed value. Values belong to the compound of their own block, whether it stands above or below them.

Assays:
[1] = biological target: T1, Prostaglandin E2 receptor EP1 subtype (Homo sapiens, UniProt P34995); assay: Antagonist activity human EP1 receptor assessed as inhibition of PGE2-induced effect by reporter gene assay
T1 sequence (P34995 whole entry): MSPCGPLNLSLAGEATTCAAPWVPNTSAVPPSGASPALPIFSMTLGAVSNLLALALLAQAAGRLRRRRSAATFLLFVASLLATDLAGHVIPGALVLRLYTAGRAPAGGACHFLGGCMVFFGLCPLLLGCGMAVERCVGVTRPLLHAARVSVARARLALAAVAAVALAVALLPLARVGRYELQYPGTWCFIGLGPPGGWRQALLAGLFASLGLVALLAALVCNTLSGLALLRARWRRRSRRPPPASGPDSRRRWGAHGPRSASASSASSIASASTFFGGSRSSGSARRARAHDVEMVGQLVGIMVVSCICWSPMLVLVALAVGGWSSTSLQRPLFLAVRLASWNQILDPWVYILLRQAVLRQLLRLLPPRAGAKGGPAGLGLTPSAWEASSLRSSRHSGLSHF
Method in brief: (§1)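 Human EP1 receptor-expressing recombinant cells stimulated with PGE2; antagonism read out by reporter-gene assay or by intracellular Ca2+ release; IC50 in nM.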

[2] = Intrinsic clearance in human liver microsomes; assay type: ADME; details: read-out: CLH
Method in brief: (§2)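 Rat or human hepatic microsomes; test compound at 0.5 µM; CLint calculated from elimination ratio between 0 and 20 min; expressed as ml/min/kg.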

albumin = albumin (Homo sapiens, UniProt P02768); assay: Binding affinity to albumin in plasma (unknown origin); assay type: ADME; details: read-out: PPB (converted)
[3] = Solubility of the compound at pH 6.8; assay type: physicochemical; details: buffer
Method in brief: (§3)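 Solubility measured in aqueous buffer at pH 1.2 and pH 6.8; reported in […].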

[4] = Solubility of the compound in water; assay type: physicochemical
[5] = biological target: T1, Prostaglandin E2 receptor EP1 subtype; assay: Antagonist activity human EP1 receptor assessed as inhibition of PGE2-induced intracellular Ca2+ release by cell-based assay; assay type: functional; method in brief: as §1
[6] = Intrinsic clearance in rat liver microsomes; assay type: ADME; details: read-out: CLH; method in brief: as §2
[7] = biological target: T2, Prostaglandin E2 receptor EP1 subtype (Homo sapiens) (UniProt P34995); assay: Antagonist activity human EP1 receptor assessed as inhibition of PGE2-induced effect at 1 uM by reporter gene assay relative to control
T2 sequence (whole entry): T1 sequence (P34995 whole entry)

Cytochrome P450 2C9 = Cytochrome P450 2C9 (Homo sapiens, UniProt P11712); assay: Inhibition of human CYP2C9; assay type: ADME
[8] = biological target: Prostaglandin E2 receptor EP4 subtype (Homo sapiens, UniProt P35408); assay: Binding affinity to human EP4 receptor
[9] = biological target: T3, Prostaglandin E2 receptor EP3 subtype (Homo sapiens, UniProt P43115); assay: Binding affinity to human EP3 receptor
T3 sequence (P43115 whole entry): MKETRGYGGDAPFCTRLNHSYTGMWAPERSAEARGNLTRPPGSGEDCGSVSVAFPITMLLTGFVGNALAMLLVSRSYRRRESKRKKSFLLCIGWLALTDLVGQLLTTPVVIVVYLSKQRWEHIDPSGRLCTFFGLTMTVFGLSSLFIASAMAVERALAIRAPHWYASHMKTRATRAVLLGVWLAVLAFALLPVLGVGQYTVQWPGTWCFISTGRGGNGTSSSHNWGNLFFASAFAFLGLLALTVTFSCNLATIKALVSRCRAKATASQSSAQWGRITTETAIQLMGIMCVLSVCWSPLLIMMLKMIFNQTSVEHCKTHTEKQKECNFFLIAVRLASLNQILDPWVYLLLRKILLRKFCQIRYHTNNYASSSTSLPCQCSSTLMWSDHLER

[10] = Solubility of the compound at pH 1.2; assay type: physicochemical; details: buffer; method in brief: as §3
[11] = Apparent permeability in MDCK cells; assay type: ADME, cell-based, Canis lupus familiaris; details: dog
Method in brief: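 Epithelial permeability across Madin–Darby canine kidney cell monolayer, with atenolol as reference.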

[12] = Cmax in rat at 10 mg/kg, po; assay type: ADME, organism-based; parameters: dose 10 mg/kg, route oral; details: in vivo
Method in brief: (§4)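 Rats (n = 3) given single oral dose, 10 mg/kg; plasma Cmax, AUC and bioavailability derived from pharmacokinetic profile.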

[13] = biological target: Prostaglandin E2 receptor EP2 subtype (Homo sapiens, UniProt P43116); assay: Binding affinity to human EP2 receptor
[14] = AUC (0 to infinity) in rat at 10 mg/kg, po; assay type: ADME, organism-based; parameters: time infinity, dose 10 mg/kg, route oral; details: plasma; method in brief: as §4
[15] = Oral bioavailability in rat at 10 mg/kg; assay type: ADME, organism-based; details: in vivo; method in brief: as §4
Salmonella typhimurium = assay: Genotoxicity in Salmonella typhimurium TA98 by Ames test; assay type: toxicity, organism-based; details: salmonella enterica subsp. enterica serovar typhimurium
Method in brief: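 Bacterial reverse mutation (Ames) test in amino acid-requiring Salmonella typhimurium TA98, detecting point mutations.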

Cytochrome P450 2C19 = Cytochrome P450 2C19 (Homo sapiens, UniProt P33261); assay: Inhibition of human CYP2C19; assay type: ADME
Cytochrome P450 3A4 = Cytochrome P450 3A4 (Homo sapiens, UniProt P08684); assay: Inhibition of human CYP3A4; assay type: ADME
[16] = biological target: T1, Prostaglandin E2 receptor EP1 subtype; assay: Binding affinity to human EP1 receptor
Cytochrome P450 1A2 = biological target: T4, Cytochrome P450 1A2 (Homo sapiens, UniProt P05177); assay: Inhibition of human CYP1A2; assay type: ADME
T4 sequence (P05177 whole entry): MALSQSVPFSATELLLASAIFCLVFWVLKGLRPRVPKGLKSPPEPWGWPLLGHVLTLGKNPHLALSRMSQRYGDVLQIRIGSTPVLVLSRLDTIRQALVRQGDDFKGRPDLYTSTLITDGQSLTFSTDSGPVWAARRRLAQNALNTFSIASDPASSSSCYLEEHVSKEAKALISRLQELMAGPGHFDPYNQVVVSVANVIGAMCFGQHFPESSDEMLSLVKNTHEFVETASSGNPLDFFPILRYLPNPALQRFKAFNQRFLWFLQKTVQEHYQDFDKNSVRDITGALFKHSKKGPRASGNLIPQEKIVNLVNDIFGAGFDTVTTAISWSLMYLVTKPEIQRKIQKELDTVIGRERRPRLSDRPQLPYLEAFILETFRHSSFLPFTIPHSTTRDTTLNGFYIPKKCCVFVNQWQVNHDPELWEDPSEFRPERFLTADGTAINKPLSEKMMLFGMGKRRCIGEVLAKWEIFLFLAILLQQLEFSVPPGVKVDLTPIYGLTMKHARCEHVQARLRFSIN

Thromboxane A2 receptor = biological target: T5, Thromboxane A2 receptor (Homo sapiens, UniProt P21731); assay: Inhibition of TP receptor (unknown origin)
T5 sequence (P21731 whole entry): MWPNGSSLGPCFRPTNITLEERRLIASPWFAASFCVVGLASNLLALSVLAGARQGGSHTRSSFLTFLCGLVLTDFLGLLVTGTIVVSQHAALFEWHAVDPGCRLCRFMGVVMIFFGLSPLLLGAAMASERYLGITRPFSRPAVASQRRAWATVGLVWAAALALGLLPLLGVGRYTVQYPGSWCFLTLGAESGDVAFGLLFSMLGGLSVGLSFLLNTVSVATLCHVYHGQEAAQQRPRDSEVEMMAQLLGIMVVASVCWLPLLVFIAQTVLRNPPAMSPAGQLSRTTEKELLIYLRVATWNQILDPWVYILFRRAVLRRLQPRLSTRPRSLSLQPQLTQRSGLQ

Cytochrome P450 2D6 = Cytochrome P450 2D6 (Homo sapiens, UniProt P10635); assay: Inhibition of human CYP2D6; assay type: ADME
Cytochrome P450 2D6, sequence (P10635 whole entry): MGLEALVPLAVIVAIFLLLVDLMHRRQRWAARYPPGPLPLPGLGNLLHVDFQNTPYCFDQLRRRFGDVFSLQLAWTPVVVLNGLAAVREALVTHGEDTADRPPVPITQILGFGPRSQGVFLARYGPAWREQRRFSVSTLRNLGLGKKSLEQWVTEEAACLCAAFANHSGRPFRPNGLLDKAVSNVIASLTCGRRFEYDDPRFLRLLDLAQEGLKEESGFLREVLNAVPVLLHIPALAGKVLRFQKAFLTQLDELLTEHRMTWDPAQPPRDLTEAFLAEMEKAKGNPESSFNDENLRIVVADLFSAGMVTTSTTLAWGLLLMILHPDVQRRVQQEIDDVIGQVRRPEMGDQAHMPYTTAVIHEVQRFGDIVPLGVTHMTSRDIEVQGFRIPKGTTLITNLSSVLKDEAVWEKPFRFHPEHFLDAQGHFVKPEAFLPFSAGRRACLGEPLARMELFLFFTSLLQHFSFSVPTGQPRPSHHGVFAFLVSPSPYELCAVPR

albumin, sequence (P02768 whole entry): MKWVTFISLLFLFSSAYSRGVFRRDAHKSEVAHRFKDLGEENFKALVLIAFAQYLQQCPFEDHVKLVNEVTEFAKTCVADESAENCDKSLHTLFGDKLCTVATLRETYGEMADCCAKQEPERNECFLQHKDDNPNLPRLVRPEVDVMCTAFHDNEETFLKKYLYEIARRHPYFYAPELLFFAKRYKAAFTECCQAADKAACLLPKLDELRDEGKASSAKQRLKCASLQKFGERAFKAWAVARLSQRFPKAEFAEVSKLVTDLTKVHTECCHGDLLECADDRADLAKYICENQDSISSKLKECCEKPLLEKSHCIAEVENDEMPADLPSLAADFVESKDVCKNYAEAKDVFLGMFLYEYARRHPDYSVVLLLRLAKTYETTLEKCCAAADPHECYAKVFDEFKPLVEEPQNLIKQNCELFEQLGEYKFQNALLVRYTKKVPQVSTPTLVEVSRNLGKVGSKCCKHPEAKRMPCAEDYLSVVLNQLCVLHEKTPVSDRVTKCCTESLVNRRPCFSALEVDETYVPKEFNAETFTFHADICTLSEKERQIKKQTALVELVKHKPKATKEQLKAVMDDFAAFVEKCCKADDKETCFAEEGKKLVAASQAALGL
Cytochrome P450 2C19, sequence (P33261 whole entry): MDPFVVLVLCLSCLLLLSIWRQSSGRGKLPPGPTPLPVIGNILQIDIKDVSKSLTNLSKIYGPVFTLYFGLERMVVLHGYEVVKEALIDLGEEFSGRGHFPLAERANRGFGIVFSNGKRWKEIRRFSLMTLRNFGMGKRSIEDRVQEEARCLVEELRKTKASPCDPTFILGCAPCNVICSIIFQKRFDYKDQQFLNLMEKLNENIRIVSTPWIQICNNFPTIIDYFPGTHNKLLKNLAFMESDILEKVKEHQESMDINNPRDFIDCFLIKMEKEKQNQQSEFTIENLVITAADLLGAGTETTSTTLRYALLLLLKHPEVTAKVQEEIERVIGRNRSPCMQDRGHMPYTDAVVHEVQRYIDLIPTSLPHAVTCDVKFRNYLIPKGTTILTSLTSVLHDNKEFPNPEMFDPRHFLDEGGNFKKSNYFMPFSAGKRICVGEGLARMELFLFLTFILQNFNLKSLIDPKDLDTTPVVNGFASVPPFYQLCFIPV
Cytochrome P450 2C9, sequence (P11712 whole entry): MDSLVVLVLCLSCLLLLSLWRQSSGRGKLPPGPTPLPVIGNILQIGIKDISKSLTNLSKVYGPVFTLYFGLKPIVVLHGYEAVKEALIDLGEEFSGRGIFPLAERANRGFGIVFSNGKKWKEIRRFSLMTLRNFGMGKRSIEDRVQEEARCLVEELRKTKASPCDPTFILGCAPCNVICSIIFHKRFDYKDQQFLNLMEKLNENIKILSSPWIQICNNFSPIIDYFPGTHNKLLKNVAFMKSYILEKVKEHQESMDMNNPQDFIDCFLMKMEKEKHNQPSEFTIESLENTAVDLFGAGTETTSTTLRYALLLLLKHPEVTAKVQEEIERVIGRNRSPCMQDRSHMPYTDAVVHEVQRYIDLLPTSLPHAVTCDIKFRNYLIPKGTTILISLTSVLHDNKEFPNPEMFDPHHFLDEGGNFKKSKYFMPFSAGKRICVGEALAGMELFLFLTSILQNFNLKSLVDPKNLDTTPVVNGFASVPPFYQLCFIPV
Prostaglandin E2 receptor EP2 subtype, sequence (P43116 whole entry): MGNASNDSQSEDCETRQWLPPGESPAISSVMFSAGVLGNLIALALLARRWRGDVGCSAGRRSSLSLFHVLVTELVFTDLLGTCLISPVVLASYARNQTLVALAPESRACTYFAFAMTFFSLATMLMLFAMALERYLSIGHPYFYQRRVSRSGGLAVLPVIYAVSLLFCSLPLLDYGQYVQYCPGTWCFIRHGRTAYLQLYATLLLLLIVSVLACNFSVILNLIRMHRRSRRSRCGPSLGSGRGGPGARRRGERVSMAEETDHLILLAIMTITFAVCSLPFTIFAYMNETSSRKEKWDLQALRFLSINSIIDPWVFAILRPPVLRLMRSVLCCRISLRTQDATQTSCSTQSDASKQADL
Cytochrome P450 3A4, sequence (P08684 whole entry): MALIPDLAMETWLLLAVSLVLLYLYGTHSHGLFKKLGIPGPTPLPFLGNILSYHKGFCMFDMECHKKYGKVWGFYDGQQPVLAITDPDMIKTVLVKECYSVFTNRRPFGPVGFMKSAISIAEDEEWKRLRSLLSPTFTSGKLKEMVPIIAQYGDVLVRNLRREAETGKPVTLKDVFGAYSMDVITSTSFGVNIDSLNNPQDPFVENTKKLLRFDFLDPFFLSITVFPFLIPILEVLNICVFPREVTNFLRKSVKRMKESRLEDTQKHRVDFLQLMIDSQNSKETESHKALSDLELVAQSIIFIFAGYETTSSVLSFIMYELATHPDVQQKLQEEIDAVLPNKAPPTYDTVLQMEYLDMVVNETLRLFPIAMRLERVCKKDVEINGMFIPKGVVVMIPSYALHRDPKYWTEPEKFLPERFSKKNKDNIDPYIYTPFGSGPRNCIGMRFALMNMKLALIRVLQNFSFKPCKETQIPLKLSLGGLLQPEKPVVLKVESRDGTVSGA
Prostaglandin E2 receptor EP4 subtype, sequence (P35408 whole entry): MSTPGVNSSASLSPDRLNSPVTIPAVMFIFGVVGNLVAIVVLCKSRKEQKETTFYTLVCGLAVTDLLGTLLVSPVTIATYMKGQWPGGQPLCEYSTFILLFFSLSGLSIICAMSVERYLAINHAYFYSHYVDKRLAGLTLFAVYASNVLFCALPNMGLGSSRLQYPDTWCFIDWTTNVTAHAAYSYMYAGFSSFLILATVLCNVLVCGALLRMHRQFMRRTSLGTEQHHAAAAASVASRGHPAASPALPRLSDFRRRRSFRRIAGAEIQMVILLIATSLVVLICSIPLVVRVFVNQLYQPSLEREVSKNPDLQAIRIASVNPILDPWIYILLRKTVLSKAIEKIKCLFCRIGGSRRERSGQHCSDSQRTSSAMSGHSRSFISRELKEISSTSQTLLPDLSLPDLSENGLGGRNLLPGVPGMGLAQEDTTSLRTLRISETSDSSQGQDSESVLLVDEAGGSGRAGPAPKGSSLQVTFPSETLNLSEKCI

Compound: O=C(O)c1csc(-n2nc(-c3ccccc3)c(O)c2-c2ccccc2)n1
IC50 [1]: 60 nM

Compound: Cc1c(-c2ccccc2)nn(-c2nc(C(=O)O)cs2)c1-c1ccsc1
IC50 [1]: 80 nM

Compound: O=C(O)c1csc(-n2nc(-c3ccccc3)c3c2-c2ccccc2C3)n1
CLint scaled [2]: 425 mL/min/kg
fraction unbound (albumin): 0.0032
solubility [3]: 57 µg/mL (≈ 159 µM)
solubility [4]: 4 µg/mL (≈ 11.1 µM)
IC50 [5]: 40 nM
CLint scaled [6]: 927 mL/min/kg
IC50 [1]: 0.9 nM

Compound: O=C(O)c1csc(-n2nc(-c3ccccc3)c(Cl)c2-c2ccccc2)n1
IC50 [1]: 60 nM

Compound: Cc1c(-c2ccccc2)nn(-c2nc(C(=O)O)cs2)c1-c1cccc(F)c1
IC50 [1]: 50 nM

Compound: CCc1c(-c2ccccc2)nn(-c2nc(C(=O)O)cs2)c1-c1ccccc1
inhibition [7]: -4%

Compound: Cc1c(-c2ccccc2)nn(-c2ccc(C(=O)O)o2)c1-c1ccccc1
inhibition [7]: 24%

Compound: Cc1c(-c2ccccc2)nn(-c2nc(/C=C/C(=O)O)cs2)c1-c1ccccc1
IC50 [1]: 500 nM

Compound: O=C(O)c1csc(-n2nc(-c3ccccc3)c(F)c2-c2ccccc2)n1
IC50 [1]: 30 nM

Compound: O=C(O)c1csc(-n2nc3c(c2-c2ccccc2)CCc2ccccc2-3)n1
CLint scaled [2]: 149 mL/min/kg
fraction unbound (albumin): 0.0012
solubility [3]: 10 µg/mL (≈ 26.8 µM)
solubility [4]: 20 µg/mL (≈ 53.6 µM)
IC50 [5]: 20 nM
CLint scaled [6]: 236 mL/min/kg
IC50 [1]: 2 nM

Compound: Cc1c(-c2ccccc2)nn(-c2cncc(C(=O)O)c2)c1-c1ccccc1
inhibition [7]: 26%

Compound: O=C(O)c1csc(-n2nc(-c3ccccc3)c(I)c2-c2ccccc2)n1
IC50 [1]: 130 nM

Compound: O=C(O)c1csc(-n2nc(-c3ccccc3)c(C(F)(F)F)c2-c2ccccc2)n1
IC50 [1]: 150 nM

Compound: Nc1c(-c2ccccc2)nn(-c2nc(C(=O)O)cs2)c1-c1ccccc1
IC50 (Cytochrome P450 2C9): 5620 nM
Ki [8]: > 2700 nM
Ki [9]: > 5000 nM
solubility [10]: 867 µg/mL (≈ 2390 µM)
Papp [11]: 12.2 ×10⁻⁶ cm/s
Cmax [12]: 6.33 µM
CLint scaled [2]: 19 mL/min/kg
fraction unbound (albumin): 0.01
Ki [13]: > 8700 nM
AUC(0-inf) [14]: 17.4 µM·h
bioavailability [15]: 26%
Activity (Salmonella typhimurium): Non-toxic
solubility [3]: 1010 µg/mL (≈ 2790 µM)
solubility [4]: 865 µg/mL (≈ 2390 µM)
IC50 [5]: 60 nM
IC50 (Cytochrome P450 2C19): 6140 nM
IC50 (Cytochrome P450 3A4): > 10000 nM
Ki [16]: 8 nM
IC50 (Cytochrome P450 1A2): 7100 nM
IC50 (Thromboxane A2 receptor): 200 nM
IC50 (Cytochrome P450 2D6): > 10000 nM
CLint scaled [6]: 29 mL/min/kg
IC50 [1]: 20 nM

Compound: Cc1c(-c2ccccc2)nn(-c2nc(C(=O)O)cs2)c1-c1cccs1
IC50 [1]: 120 nM

Compound: O=C(O)c1csc(-n2nc(-c3ccccc3)c3oc4ccccc4c32)n1
IC50 [1]: 20 nM

More lines, main results first:

IC50 [1]: 100 nM
Compound: Cc1c(-c2ccccc2)nn(-c2nc(C(=O)O)cs2)c1-c1ccc(F)cc1

IC50 [1]: > 100 nM
Compound: O=C(O)c1csc(-n2nc(-c3ccccc3)c3c2-c2ccccc2CC3)n1

IC50 [1]: 1000 nM
Compound: Cc1c(-c2ccccc2)nn(-c2ccc(C(=O)O)s2)c1-c1ccccc1

inhibition [7]: 33%
Compound: Cc1c(-c2ccccc2)nn(-c2nc(C(=O)O)co2)c1-c1ccccc1

inhibition [7]: 24%
Compound: Cc1c(-c2ccccc2)nn(-c2nc(C(=O)O)cs2)c1-c1cncnc1

inhibition [7]: 18%
Compound: COc1c(-c2ccccc2)nn(-c2nc(C(=O)O)cs2)c1-c1ccccc1

IC50 [1]: 330 nM
Compound: Cc1sc(-n2nc(-c3ccccc3)c(C)c2-c2ccccc2)nc1C(=O)O

inhibition [7]: 34%
Compound: Cc1c(-c2ccccc2)nn(-c2nc(C(=O)O)cs2)c1-c1cccnc1

inhibition [7]: 10%
Compound: Cc1c(-c2ccccc2)nn(-c2nc(C(=O)O)cs2)c1-c1ccc(N)cc1

inhibition [7]: 48%
Compound: Cc1c(-c2ccccc2)nn(-c2cccc(C(=O)O)n2)c1-c1ccccc1

inhibition [7]: 8%
Compound: Cc1c(-c2ccccc2)nn(-c2nc(C(=O)O)cs2)c1-c1cnn(C)c1

IC50 [1]: 20 nM
Compound: O=C(O)c1csc(-n2nc(-c3ccccc3)c(Br)c2-c2ccccc2)n1

IC50 (Cytochrome P450 2C9): > 10000 nM
Papp [11]: 51.6 ×10⁻⁶ cm/s
CLint scaled [2]: 35 mL/min/kg
fraction unbound (albumin): 0.0029
Ki [13]: > 8700 nM
solubility [3]: 401 µg/mL (≈ 1110 µM)
solubility [4]: 129 µg/mL (≈ 357 µM)
IC50 (Cytochrome P450 2C19): 4710 nM
IC50 (Cytochrome P450 3A4): > 10000 nM
IC50 (Cytochrome P450 1A2): 7930 nM
IC50 (Cytochrome P450 2D6): > 10000 nM
CLint scaled [6]: 15 mL/min/kg
Compound: Cc1c(-c2ccccc2)nn(-c2nc(C(=O)O)cs2)c1-c1ccccc1
Activity (Salmonella typhimurium): Non-toxic
